# Activity calls are given as the source filed them. No cut-off for these calls is given here.
# Key:
# [1] = target: T1, Urokinase-type plasminogen activator (Homo sapiens, UniProt P00749); assay: Inhibition of human kidney uPA using Z-Gly-Gly-Arg-AMC as substrate measured over 15 mins by fluorescence assay
# [2] = target: T1, Urokinase-type plasminogen activator; assay: Inhibition of human kidney uPA using chromogenic H-D-Ile-L-Pro-L-Arg-p-nitoraniline as substrate by fluorescence assay
# Summary of the method: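 Enzyme was uPA from human kidney cells at 10 nM final. […] Absorbance change at 405 nm gave initial rates. IC50 from a sigmoidal fit of % residual activity vs log concentration.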
# [3] = target: Tissue-type plasminogen activator (Homo sapiens, UniProt P00750); assay: Inhibition of tPA (unknown origin) using chromogenic H-D-Ile-L-Pro-L-Arg-p-nitoraniline as substrate by […]
# Chain of Tissue-type plasminogen activator (P00750 whole entry): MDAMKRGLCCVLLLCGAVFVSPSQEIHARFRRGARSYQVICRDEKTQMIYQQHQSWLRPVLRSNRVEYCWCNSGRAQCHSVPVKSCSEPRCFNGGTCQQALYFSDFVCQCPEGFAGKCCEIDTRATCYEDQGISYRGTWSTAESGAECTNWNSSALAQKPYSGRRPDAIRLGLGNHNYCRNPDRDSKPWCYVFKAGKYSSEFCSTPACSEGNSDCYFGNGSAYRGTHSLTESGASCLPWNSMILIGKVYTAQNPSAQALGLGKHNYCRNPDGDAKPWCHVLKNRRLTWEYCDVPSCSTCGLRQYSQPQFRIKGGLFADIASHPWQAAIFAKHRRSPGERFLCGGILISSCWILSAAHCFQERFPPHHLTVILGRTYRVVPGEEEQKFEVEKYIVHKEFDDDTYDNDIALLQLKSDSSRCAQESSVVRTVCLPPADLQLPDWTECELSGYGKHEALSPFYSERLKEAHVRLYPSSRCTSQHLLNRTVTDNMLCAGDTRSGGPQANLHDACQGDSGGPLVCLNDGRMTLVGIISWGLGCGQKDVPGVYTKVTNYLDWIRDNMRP
# Plasminogen = Plasminogen (Homo sapiens, UniProt P00747); assay: Inhibition of plasmin (unknown origin) using chromogenic H-D-Ile-L-Pro-L-Arg-p-nitoraniline as substrate by […]
# Chain of Plasminogen (P00747 97-580 limits assumed): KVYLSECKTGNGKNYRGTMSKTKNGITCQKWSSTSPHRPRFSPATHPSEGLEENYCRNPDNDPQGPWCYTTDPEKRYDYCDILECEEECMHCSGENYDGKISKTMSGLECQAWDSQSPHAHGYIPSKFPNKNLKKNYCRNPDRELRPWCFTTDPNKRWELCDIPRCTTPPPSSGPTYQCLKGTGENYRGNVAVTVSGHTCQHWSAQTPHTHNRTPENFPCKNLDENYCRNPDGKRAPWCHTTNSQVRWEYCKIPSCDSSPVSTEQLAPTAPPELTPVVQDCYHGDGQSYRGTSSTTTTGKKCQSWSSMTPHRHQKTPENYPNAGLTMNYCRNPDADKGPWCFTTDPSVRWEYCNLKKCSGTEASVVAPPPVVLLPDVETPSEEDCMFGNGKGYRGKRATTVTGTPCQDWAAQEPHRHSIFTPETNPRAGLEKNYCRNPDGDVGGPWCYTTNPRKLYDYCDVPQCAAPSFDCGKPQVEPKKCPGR
# Chain of Plasminogen (P00747 581-810 limits assumed): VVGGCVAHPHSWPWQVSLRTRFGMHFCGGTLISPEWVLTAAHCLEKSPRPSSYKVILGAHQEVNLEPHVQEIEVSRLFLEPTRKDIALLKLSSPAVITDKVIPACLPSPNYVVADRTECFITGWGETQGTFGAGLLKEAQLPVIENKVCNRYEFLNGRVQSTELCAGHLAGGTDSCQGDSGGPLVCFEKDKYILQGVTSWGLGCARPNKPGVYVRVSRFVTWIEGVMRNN
# Prothrombin = Prothrombin (Homo sapiens, UniProt P00734); assay: Inhibition of thrombin (unknown origin) using chromogenic H-D-Ile-L-Pro-L-Arg-p-nitoraniline as substrate by […]
# Plasma kallikrein = Plasma kallikrein (Homo sapiens, UniProt P03952); assay: Inhibition of human plasma kallikrein using chromogenic L-pyroGlu-L-Pro-L-Arg-p-nitroaniline as substrate by fluorescence assay
# Chain of Plasma kallikrein (P03952 20-390 limits assumed): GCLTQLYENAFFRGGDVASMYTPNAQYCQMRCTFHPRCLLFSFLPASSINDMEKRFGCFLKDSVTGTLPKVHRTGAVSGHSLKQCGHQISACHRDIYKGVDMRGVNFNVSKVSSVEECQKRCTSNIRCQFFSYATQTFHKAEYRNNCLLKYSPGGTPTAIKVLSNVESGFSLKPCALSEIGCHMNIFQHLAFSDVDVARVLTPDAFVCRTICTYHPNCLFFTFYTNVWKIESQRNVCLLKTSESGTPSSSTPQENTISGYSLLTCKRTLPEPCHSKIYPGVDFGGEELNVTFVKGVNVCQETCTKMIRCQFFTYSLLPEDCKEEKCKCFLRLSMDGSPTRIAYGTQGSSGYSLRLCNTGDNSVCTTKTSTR
# Chain of Plasma kallikrein (P03952 391-638 limits assumed): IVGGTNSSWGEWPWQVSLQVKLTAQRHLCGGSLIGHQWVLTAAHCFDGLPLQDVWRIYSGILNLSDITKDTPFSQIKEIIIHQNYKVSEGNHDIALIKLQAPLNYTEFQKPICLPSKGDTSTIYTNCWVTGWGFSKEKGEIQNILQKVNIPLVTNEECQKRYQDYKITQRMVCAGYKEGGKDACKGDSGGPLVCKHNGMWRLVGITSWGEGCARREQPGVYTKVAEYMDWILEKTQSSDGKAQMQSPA
# Coagulation factor XI = Coagulation factor XI (Homo sapiens, UniProt P03951); assay: Inhibition of factor 11a (unknown origin) using chromogenic L-pyroGlu-L-Pro-L-Arg-p-nitroaniline as substrate by […]
# Chain of Coagulation factor XI (P03951 19-387 limits assumed): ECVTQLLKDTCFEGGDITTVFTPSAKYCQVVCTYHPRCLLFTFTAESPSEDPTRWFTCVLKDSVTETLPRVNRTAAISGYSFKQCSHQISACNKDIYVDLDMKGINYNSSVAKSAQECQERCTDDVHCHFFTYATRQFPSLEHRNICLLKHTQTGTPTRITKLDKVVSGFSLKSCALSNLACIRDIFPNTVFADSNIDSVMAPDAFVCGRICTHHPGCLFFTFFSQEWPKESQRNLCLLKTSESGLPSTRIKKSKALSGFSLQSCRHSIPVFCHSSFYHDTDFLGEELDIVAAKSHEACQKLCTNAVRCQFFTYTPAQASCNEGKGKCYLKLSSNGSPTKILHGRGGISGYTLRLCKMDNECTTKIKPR
# Chain of Coagulation factor XI (P03951 388-625 limits assumed): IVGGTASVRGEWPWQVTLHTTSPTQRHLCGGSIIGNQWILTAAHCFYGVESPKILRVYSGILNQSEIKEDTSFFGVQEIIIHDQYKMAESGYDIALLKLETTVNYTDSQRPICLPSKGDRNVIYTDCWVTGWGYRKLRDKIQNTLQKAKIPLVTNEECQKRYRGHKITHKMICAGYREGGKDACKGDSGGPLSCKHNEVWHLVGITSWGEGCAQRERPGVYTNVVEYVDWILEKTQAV
# Coagulation factor X = Coagulation factor X (Homo sapiens, UniProt P00742); assay: Inhibition of factor 10a (unknown origin) using chromogenic H-D-Ile-L-Pro-L-Arg-p-nitoraniline as substrate by fluorescence assay
# Chain of Coagulation factor X (P00742 41-179 limits assumed): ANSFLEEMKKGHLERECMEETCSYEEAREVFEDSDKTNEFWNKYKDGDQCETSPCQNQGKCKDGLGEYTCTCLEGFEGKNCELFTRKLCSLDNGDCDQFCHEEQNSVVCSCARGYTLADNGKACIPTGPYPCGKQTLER
# Chain of Coagulation factor X (P00742 235-488 limits assumed): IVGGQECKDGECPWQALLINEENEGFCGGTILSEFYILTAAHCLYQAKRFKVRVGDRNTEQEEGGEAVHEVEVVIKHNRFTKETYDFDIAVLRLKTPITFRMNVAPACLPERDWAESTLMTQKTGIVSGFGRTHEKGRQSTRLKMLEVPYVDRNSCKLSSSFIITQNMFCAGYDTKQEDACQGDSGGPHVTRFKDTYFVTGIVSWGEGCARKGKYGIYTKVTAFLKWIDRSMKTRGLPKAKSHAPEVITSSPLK
# [4] = target: Vitamin K-dependent protein C (Homo sapiens, UniProt P04070); assay: Inhibition of activated protein C (unknown origin) using chromogenic L-pyroGlu-L-Pro-L-Arg-p-nitroaniline as substrate by fluorescence assay
# Chain of Vitamin K-dependent protein C (P04070 43-197 limits assumed): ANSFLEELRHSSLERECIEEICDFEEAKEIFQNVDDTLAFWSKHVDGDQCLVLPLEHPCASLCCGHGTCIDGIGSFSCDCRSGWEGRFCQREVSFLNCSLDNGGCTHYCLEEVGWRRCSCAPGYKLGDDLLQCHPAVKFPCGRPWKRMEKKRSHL
# Chain of Vitamin K-dependent protein C (P04070 212-461 limits assumed): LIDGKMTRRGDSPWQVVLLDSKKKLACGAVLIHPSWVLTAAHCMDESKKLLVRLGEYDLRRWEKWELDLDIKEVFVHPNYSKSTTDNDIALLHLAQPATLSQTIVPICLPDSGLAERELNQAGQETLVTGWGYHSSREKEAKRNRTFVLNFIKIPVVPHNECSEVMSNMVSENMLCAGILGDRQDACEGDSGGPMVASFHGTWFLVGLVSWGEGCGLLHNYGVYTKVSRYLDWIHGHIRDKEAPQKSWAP
# MDA-MB-231 = assay: Cytotoxicity against human MDA-MB-231 cells assessed as reduction in cell viability after 48 hrs by CellTiter 96 Aqueous One solution cell proliferation assay; format: functional, cell-based; settings: MDA-MB-231, 48 h
# Summary of the method: (§1)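 Cells grown in DMEM high glucose with 10% heat-inactivated FCS, seeded at 5000/well and left 18 h. Compounds added at 1 nM–100 µM final (0.2% vehicle), n = 4 wells per concentration, with colour blanks. After 48 h, MTS reagent added for 2 h and A490 read. IC50 from a variable-slope sigmoidal fit.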
# HepG2 = assay: Cytotoxicity against human HepG2 cells assessed as reduction in cell viability after 48 hrs by CellTiter 96 Aqueous One solution cell proliferation assay; format: functional, cell-based; settings: HepG2, 48 h; summary of the method: as §1
# HEK293 = assay: Cytotoxicity against HEK293 cells assessed as reduction in cell viability after 48 hrs by CellTiter 96 Aqueous One solution cell proliferation assay; format: cell-based; settings: Homo sapiens, HEK293, 48 h; summary of the method: as §1
# HT-1080 = assay: Cytotoxicity against human HT1080 cells assessed as reduction in cell viability after 48 hrs by CellTiter 96 Aqueous One solution cell proliferation assay; format: functional, cell-based; settings: HT-1080, 48 h; summary of the method: as §1
# Trypsin = Trypsin (Homo sapiens, UniProt P07477+P07478+P35030); assay: Inhibition of trypsin (unknown origin) at 10 nM to 33.3 uM after 30 mins by gel-based ABPP assay; format: protein assay
# [5] = target: T2, Epithelial sodium channel subunit alpha (Homo sapiens, UniProt P37088); assay: Inhibition of S-3969-stimulated recombinant human ENaC alpha subunit expressed in HEK293 cells at 10 uM preincubated for 5 mins followed by S-3969 stimulation by FLIPR assay; format: cell-based; settings: hek293, 10 µM
# T2 sequence (P37088 whole entry): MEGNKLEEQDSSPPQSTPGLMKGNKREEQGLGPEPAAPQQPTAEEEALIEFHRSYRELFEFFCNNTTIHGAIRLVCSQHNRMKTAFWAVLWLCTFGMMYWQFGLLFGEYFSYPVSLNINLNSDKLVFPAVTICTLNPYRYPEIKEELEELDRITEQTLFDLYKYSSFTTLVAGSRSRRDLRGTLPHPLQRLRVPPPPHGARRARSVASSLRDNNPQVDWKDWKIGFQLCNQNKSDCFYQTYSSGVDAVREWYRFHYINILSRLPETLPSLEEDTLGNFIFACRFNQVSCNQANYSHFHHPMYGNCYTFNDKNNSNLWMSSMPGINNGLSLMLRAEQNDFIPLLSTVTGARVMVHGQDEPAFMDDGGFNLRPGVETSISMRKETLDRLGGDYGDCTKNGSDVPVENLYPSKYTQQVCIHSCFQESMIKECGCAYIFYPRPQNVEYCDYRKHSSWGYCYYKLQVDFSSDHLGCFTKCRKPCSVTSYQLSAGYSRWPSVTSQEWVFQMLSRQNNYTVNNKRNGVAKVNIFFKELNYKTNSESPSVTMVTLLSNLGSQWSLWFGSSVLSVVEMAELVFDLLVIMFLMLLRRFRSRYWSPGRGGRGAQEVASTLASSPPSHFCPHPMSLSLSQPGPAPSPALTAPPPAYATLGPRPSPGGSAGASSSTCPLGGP
# Summary of the method: (§2)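 HEK-293 cells transfected with human ENaC α, β and γ cDNA together, plated at 20 000 cells/well, incubated overnight at 37 °C. Loaded with membrane-potential red dye for 30 min at 37 °C. Compound preincubated 5 min in HEPES-buffered salt solution (pH 7.4, 0.3% DMSO), then stimulated with 1 µM S-3969, read on FLIPR. Signal normalized to agonist alone (100%) and agonist plus 30 µM benzamil (0%). n = 4 wells.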
# [6] = target: T3, Epithelial sodium channel subunit beta (Homo sapiens, UniProt P51168); assay: Inhibition of S-3969-stimulated recombinant human ENaC beta subunit expressed in HEK293 cells at 10 uM preincubated for 5 mins followed by S-3969 stimulation by FLIPR assay; format: cell-based; settings: hek293, 10 µM; summary of the method: as §2
# T3 sequence (P51168 whole entry): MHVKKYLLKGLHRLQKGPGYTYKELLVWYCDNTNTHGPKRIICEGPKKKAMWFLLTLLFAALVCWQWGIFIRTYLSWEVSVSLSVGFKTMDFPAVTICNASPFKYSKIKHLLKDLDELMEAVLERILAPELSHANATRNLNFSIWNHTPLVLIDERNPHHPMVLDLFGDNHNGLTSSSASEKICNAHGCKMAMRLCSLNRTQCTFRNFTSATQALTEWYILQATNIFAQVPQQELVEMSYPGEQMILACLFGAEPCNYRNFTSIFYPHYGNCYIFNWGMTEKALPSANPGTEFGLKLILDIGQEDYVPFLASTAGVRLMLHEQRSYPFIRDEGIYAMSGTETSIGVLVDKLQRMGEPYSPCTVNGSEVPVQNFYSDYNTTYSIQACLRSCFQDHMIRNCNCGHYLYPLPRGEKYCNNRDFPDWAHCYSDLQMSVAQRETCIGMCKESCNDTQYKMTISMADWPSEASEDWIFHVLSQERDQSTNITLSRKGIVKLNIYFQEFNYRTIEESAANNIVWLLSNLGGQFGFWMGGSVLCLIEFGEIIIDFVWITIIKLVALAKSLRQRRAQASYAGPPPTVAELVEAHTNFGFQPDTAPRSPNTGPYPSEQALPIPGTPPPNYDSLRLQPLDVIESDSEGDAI
# [7] = target: T4, Epithelial sodium channel subunit gamma (Homo sapiens, UniProt P51170); assay: Inhibition of S-3969-stimulated recombinant human ENaC gamma subunit expressed in HEK293 cells at 10 uM preincubated for 5 mins followed by S-3969 stimulation by FLIPR assay; format: cell-based; settings: hek293, 10 µM; summary of the method: as §2
# T4 sequence (P51170 whole entry): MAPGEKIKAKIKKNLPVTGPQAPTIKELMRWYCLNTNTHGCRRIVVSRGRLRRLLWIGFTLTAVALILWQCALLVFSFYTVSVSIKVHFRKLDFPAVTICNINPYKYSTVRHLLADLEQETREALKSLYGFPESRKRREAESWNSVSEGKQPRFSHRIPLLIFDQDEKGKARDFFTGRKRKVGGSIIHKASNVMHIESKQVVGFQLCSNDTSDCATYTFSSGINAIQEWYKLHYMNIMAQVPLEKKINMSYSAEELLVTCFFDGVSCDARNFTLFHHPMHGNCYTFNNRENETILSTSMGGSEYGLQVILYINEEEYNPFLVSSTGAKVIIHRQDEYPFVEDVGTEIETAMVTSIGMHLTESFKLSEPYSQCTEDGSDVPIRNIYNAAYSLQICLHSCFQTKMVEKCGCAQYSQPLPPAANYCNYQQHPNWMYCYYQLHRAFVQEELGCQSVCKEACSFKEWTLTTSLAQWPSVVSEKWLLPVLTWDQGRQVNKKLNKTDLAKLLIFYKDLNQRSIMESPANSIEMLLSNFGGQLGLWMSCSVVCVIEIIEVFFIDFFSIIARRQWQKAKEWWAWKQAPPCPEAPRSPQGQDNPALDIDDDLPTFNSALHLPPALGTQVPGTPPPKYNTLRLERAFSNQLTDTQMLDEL
# [8] = target: T1, Urokinase-type plasminogen activator; assay: Inhibition of human kidney uPA after 30 mins by gel-based ABPP assay
# Homo sapiens = assay: Antimetastatic activity against human PSC xenografted in BALB/c nu/nu mouse co-implanted with human AsPC1 cells assessed as reduction in metastasis lesions in liver at 75 mg/kg, po administered twice per week via gavage measured after 28 days post first dose by microscopic analysis; format: functional, organism-based
# Summary of the method: (§3)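 Female athymic BALB/c nu/nu mice, 6–8 weeks old. 1×10^6 AsPC-1 and 1×10^6 human pancreatic stellate cells in 50 µL PBS injected into the pancreatic tail. Treatment randomized on day 7 (n = 4/group) for 4 weeks: 10 mg/kg/day ip in 50 mM sodium acetate pH 5.5/10% DMSO/1% Kolliphor HS-15, or gemcitabine 75 mg/kg by oral gavage twice weekly, or vehicle. At kill, liver scored for visible macrometastases, fixed in formalin, and 4 µm sections stained with H&E. Chi-square test.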
# ASPC1 = assay: Antimetastatic activity against human AsPC1 cells xenografted in BALB/c nu/nu mouse co-implanted with human PSC assessed as reduction in metastasis lesions in liver at 75 mg/kg, po administered twice per week via gavage measured after 28 days post first dose by microscopic analysis; format: functional, organism-based; summary of the method: as §3
compound,measurement,setting,value
N=C(N)NC(=O)c1nc(-c2cc3c(F)cccc3o2)c(N2CCCCCC2)nc1N,Ki,[1],88 nM
same,IC50,[2],430 nM
same,IC50,[3],> 20 µM
same,IC50,Plasminogen,> 20 µM
same,IC50,Prothrombin,> 20 µM
same,IC50,Plasma kallikrein,16.7 µM
same,IC50,Coagulation factor XI,23.3 µM
same,IC50,Coagulation factor X,> 50 µM
same,IC50,[4],> 50 µM
same,IC50,MDA-MB-231,3.2 µM
same,IC50,HepG2,68.4 µM
same,IC50,HEK293,12 µM
same,IC50,HT-1080,2.1 µM
N=C(N)NC(=O)c1nc(-c2cncnc2)c(N2CCCCCC2)nc1N,Ki,[1],108 nM
same,inhibition,Trypsin,Active
same,IC50,MDA-MB-231,> 100 µM
same,IC50,HepG2,> 100 µM
same,IC50,HEK293,> 100 µM
same,IC50,HT-1080,37.1 µM
same,inhibition (INH),[5],Not Active
same,inhibition (INH),[6],Not Active
same,inhibition (INH),[7],Not Active
same,inhibition,[8],Active
N=C(N)NC(=O)c1nc(-c2ccc(C(F)(F)F)cc2)c(N2CCCCCC2)nc1N,Ki,[1],4260 nM
same,inhibition (INH),[5],Not Active
same,inhibition (INH),[6],Not Active
same,inhibition (INH),[7],Not Active
N=C(N)NC(=O)c1nc(-c2cnc(NCCO)nc2)c(N2CCCCCC2)nc1N,Ki,[1],41 nM
N=C(N)NC(=O)c1nc(-c2ccco2)c(N2CCCCCC2)nc1N,Ki,[1],156 nM
COc1ccc(-c2nc(C(=O)NC(=N)N)c(N)nc2N2CCCCCC2)c(OC)c1,Ki,[1],2200 nM
N=C(N)NC(=O)c1nc(-c2cnc(N)nc2)c(N2CCCCCC2)nc1N,Ki,[1],21 nM
CSc1ccc(-c2nc(C(=O)NC(=N)N)c(N)nc2N2CCCCCC2)cc1,Ki,[1],16400 nM
N=C(N)NC(=O)c1nc(Nc2ncccn2)c(N2CCCCCC2)nc1N,Ki,[1],228 nM
Nc1ccn([C@@H]2O[C@H](CO)[C@@H](O)C2(F)F)c(=O)n1,Activity,Homo sapiens,Active
same,Activity,ASPC1,Active
COc1cc(-c2nc(C(=O)NC(=N)N)c(N)nc2N2CCCCCC2)c(OC)nn1,Ki,[1],315 nM
COc1ccc(-c2nc(C(=O)NC(=N)N)c(N)nc2N2CCCCCC2)c(OC)n1,Ki,[1],884 nM
N=C(N)NC(=O)c1nc(-c2ccc3c(c2)OCO3)c(N2CCCCCC2)nc1N,Ki,[1],934 nM
N=C(N)NC(=O)c1nc(-c2cncc3ccccc23)c(N2CCCCCC2)nc1N,Ki,[1],3540 nM
N=C(N)NC(=O)c1nc(-c2cccnc2F)c(N2CCCCCC2)nc1N,Ki,[1],1780 nM
N=C(N)NC(=O)c1nc(-c2cccs2)c(N2CCCCCC2)nc1N,Ki,[1],2420 nM
N=C(N)NC(=O)c1nc(-c2cc3ccccc3s2)c(N2CCCCCC2)nc1N,Ki,[1],3310 nM
N=C(N)NC(=O)c1nc(-c2ccoc2)c(N2CCCCCC2)nc1N,Ki,[1],166 nM
N=C(N)NC(=O)c1nc(-c2ccccc2)c(N2CCCCCC2)nc1N,Ki,[1],5020 nM
N=C(N)NC(=O)c1nc(-c2cc3ccccc3[nH]2)c(N2CCCCCC2)nc1N,Ki,[1],5670 nM
same,inhibition (INH),[5],Not Active
same,inhibition (INH),[6],Not Active
same,inhibition (INH),[7],Not Active
CC(C)Nc1ncc(-c2nc(C(=O)NC(=N)N)c(N)nc2N2CCCCCC2)cn1,Ki,[1],42 nM
COc1ncc(-c2nc(C(=O)NC(=N)N)c(N)nc2N2CCCCCC2)c(OC)n1,Ki,[1],42 nM
Cn1cc(-c2nc(C(=O)NC(=N)N)c(N)nc2N2CCCCCC2)cn1,Ki,[1],508 nM
N=C(N)NC(=O)c1nc(-c2ccsc2)c(N2CCCCCC2)nc1N,Ki,[1],1030 nM
N=C(N)NC(=O)c1nc(-c2cnn(CCN3CCOCC3)c2)c(N2CCCCCC2)nc1N,Ki,[1],658 nM
COc1cc(OC)cc(-c2nc(C(=O)NC(=N)N)c(N)nc2N2CCCCCC2)c1,Ki,[1],1320 nM
CNc1ncc(-c2nc(C(=O)NC(=N)N)c(N)nc2N2CCCCCC2)cn1,Ki,[1],43 nM

# Reference: ChEMBL document CHEMBL4196166 (J Med Chem, 2018)
